Assay results published in ChEMBL document CHEMBL4627393, “Discovery of Potent, Selective, and State-Dependent NaV1.7 Inhibitors with Robust Oral Efficacy in Pain Models: Structure-Activity Relationship and Optimization of Chroman and Indane Aryl Sulfonamides” (J Med Chem, 2020).

How the values were obtained:
[1] = AUClast in Beagle dog at 1 mg/kg, iv administered as infusion for 15 mins by LC/MS-MS analysis; type: ADME, organism-based, Canis lupus familiaris; set-up: dose 1 mg/kg, time 0 - last, route intravenous; conditions: in vivo
[2] = AUClast in BALB/c mouse at 10 mg/kg, po measured upto 24 hrs by LC/MS-MS analysis; type: ADME, organism-based; set-up: dose 10 mg/kg, time < 24 hr, route oral; conditions: in vivo
[3] = AUClast in Sprague-Dawley rat at 10 mg/kg, po measured upto 24 hrs by LC/MS-MS analysis; type: ADME, organism-based; set-up: time < 24 hr, dose 10 mg/kg, route oral; conditions: in vivo
[4] = Cmax in Beagle dog at 1 mg/kg, iv administered as infusion for 15 mins by LC/MS-MS analysis; type: ADME, organism-based, Canis lupus familiaris; set-up: dose 1 mg/kg, route intravenous; conditions: in vivo
[5] = AUClast in Beagle dog at 1 mg/kg, iv administered as infusion for 15 mins followed by compound washout and subsequent compound dosing at 5 mg/kg, po measured up to 24 hrs by LC/MS-MS analysis; type: ADME, organism-based, Canis lupus familiaris; conditions: in vivo
[6] = Metabolic stability in monkey liver microsomes assessed as metabolic rate at 1 uM preincubated for 5 mins followed by NADPH addition and measured up to 30 mins by LC/MS-MS analysis; type: ADME, Macaca mulatta, Microsome; conditions: rhesus monkey, 0.5 h
[7] = Bioavailability in Beagle dog at 1 mg/kg, iv administered as infusion for 15 mins followed by compound washout and subsequent compound dosing at 5 mg/kg, po measured up to 24 hrs by LC/MS-MS analysis; type: ADME, organism-based, Canis lupus familiaris; conditions: in vivo
[8] = Volume of distribution at steady state in BALB/c mouse at 1 mg/kg, iv measured upto 24 hrs by LC/MS-MS analysis; type: ADME, organism-based; conditions: in vivo, read-out: Vdss
In short: (§1)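 Pharmacokinetics were run with an IV dose of 1 mg/kg and a PO dose of 10 mg/kg. Parameters reported were AUClast, Cmax, CL, T1/2, Vss and %F.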

[9] = Oral bioavailability in Sprague-Dawley rat at 10 mg/kg measured upto 24 hrs by LC/MS-MS analysis; type: ADME, organism-based; conditions: in vivo; in short: as §1
[10] = Metabolic stability in mouse liver microsomes assessed as metabolic rate at 1 uM preincubated for 5 mins followed by NADPH addition and measured up to 30 mins by LC/MS-MS analysis; type: ADME, Microsome; conditions: 0.5 h
[11] = Volume of distribution at steady state in Beagle dog at 1 mg/kg, iv administered as infusion for 15 mins by LC/MS-MS analysis; type: ADME, organism-based, Canis lupus familiaris; conditions: in vivo, read-out: Vdss; in short: as §1
[12] = Metabolic stability in human liver microsomes assessed as metabolic rate at 1 uM preincubated for 5 mins followed by NADPH addition and measured up to 30 mins by LC/MS-MS analysis; type: ADME, Microsome; conditions: 0.5 h
[13] = Cmax in BALB/c mouse at 10 mg/kg, po measured upto 24 hrs by LC/MS-MS analysis; type: ADME, organism-based; set-up: dose 10 mg/kg, route oral; conditions: in vivo
[14] = Cmax in Sprague-Dawley rat at 1 mg/kg, iv measured upto 24 hrs by LC/MS-MS analysis; type: ADME, organism-based; set-up: dose 1 mg/kg, route intravenous; conditions: in vivo
[15] = Drug concentration in brain of formalin-induced C57BL/6 mouse model of nociceptive pain at 30 mg/kg, po administered 30 mins before formalin stimulation and measured after 40 mins
[16] = Half life in BALB/c mouse at 1 mg/kg, iv measured upto 24 hrs by LC/MS-MS analysis; type: ADME, organism-based; conditions: in vivo
[17] = Apparent permeability across basolateral to apical side in human Caco2 cells; type: ADME, cell-based; conditions: Caco-2
[18] = Metabolic stability in dog liver microsomes assessed as metabolic rate at 1 uM preincubated for 5 mins followed by NADPH addition and measured up to 30 mins by LC/MS-MS analysis; type: ADME, Canis lupus familiaris, Microsome; conditions: 0.5 h
[19] = AUClast in BALB/c mouse at 1 mg/kg, iv measured upto 24 hrs by LC/MS-MS analysis; type: ADME, organism-based; set-up: time < 24 hr, dose 1 mg/kg, route intravenous; conditions: in vivo
[20] = AUClast in Sprague-Dawley rat at 1 mg/kg, iv measured upto 24 hrs by LC/MS-MS analysis; type: ADME, organism-based; set-up: dose 1 mg/kg, time < 24 hr, route intravenous; conditions: in vivo
[21] = Volume of distribution at steady state in Sprague-Dawley rat at 1 mg/kg, iv measured upto 24 hrs by LC/MS-MS analysis; type: ADME, organism-based; conditions: in vivo, read-out: Vdss
[22] = Half life in Sprague-Dawley rat at 1 mg/kg, iv measured upto 24 hrs by LC/MS-MS analysis; type: ADME, organism-based; conditions: in vivo
[23] = Half life in Beagle dog at 1 mg/kg, iv administered as infusion for 15 mins by LC/MS-MS analysis; type: ADME, organism-based, Canis lupus familiaris; conditions: in vivo
[24] = Cmax in Sprague-Dawley rat at 10 mg/kg, po measured upto 24 hrs by LC/MS-MS analysis; type: ADME, organism-based; set-up: dose 10 mg/kg, route oral; conditions: in vivo
[25] = Cmax in BALB/c mouse at 1 mg/kg, iv measured upto 24 hrs by LC/MS-MS analysis; type: ADME, organism-based; set-up: dose 1 mg/kg, route intravenous; conditions: in vivo
[26] = Lipophilicity, log D of the compound; type: physicochemical; conditions: octanol/water
[27] = Apparent permeability across apical to basolateral side in human Caco2 cells; type: ADME, cell-based; conditions: Caco-2
[28] = Oral bioavailability in BALB/c mouse at 10 mg/kg measured upto 24 hrs by LC/MS-MS analysis; type: ADME, organism-based; conditions: in vivo; in short: as §1
[29] = Cmax in Beagle dog at 1 mg/kg, iv administered as infusion for 15 mins followed by compound washout and subsequent compound dosing at 5 mg/kg, po measured up to 24 hrs by LC/MS-MS analysis; type: ADME, organism-based, Canis lupus familiaris; conditions: in vivo
[30] = Metabolic stability in rat liver microsomes assessed as metabolic rate at 1 uM preincubated for 5 mins followed by NADPH addition and measured up to 30 mins by LC/MS-MS analysis; type: ADME, Microsome; conditions: 0.5 h
[31] = Unbound drug concentration in plasma of formalin-induced C57BL/6 mouse model of nociceptive pain at 3 mg/kg, po administered 30 mins before formalin stimulation and measured after 40 mins; type: ADME, organism-based; conditions: in vivo
In short: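 Mice were dosed orally at 3 mg/kg 30 min before formalin challenge. Nociceptive behaviour was scored at 0–5 min (phase I) and 10–40 min (phase II). Plasma was collected at the end of the study, and the unbound drug concentration was determined.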

[32] = Clearance in Beagle dog at 1 mg/kg, iv administered as infusion for 15 mins by LC/MS-MS analysis; type: ADME, organism-based, Canis lupus familiaris; conditions: in vivo
[33] = Clearance in Sprague-Dawley rat at 1 mg/kg, iv measured upto 24 hrs by LC/MS-MS analysis; type: ADME, organism-based; conditions: in vivo
[34] = Clearance in BALB/c mouse at 1 mg/kg, iv measured upto 24 hrs by LC/MS-MS analysis; type: ADME, organism-based; conditions: in vivo
[35] = Tmax in male cynomolgus monkey at 150 mg/kg, po; type: ADME, organism-based, Macaca fascicularis; conditions: in vivo
In short: (§2)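 Cynomolgus monkeys, 3 male and 3 female, were given a single oral gavage dose of 150 mg/kg. Animals were watched for emesis. Tmax was recorded separately for males and females.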

[36] = Cmax in female cynomolgus monkey at 150 mg/kg, po; type: ADME, organism-based, Macaca fascicularis; set-up: dose 150 mg/kg, route oral; conditions: in vivo
[37] = Tmax in female cynomolgus monkey at 150 mg/kg, po; type: ADME, organism-based, Macaca fascicularis; conditions: in vivo; in short: as §2
[38] = Cmax in male cynomolgus monkey at 150 mg/kg, po; type: ADME, organism-based, Macaca fascicularis; set-up: dose 150 mg/kg, route oral; conditions: in vivo
[39] = AUClast in female cynomolgus monkey at 150 mg/kg, po; type: ADME, organism-based, Macaca fascicularis; set-up: dose 150 mg/kg, time 0 - last, route oral; conditions: in vivo
[40] = Drug concentration in brain of formalin-induced C57BL/6 mouse model of nociceptive pain at 30 mg/kg, […]; type: ADME, organism-based; conditions: po
[41] = AUClast in male cynomolgus monkey at 150 mg/kg, po; type: ADME, organism-based, Macaca fascicularis; set-up: dose 150 mg/kg, route oral, time 0 - last; conditions: in vivo

Structure (SMILES) | AUC(0-t) at 24 h [2] | AUC(0-t) at 24 h [3] | Drug metabolism [6] | Vd [8] | bioavailability [9] | Drug metabolism [10] | Drug metabolism [12] | Cmax [13] | Cmax [14] | half-life [16] | Papp B→A [17] | Drug metabolism [18] | AUC(0-t) at 24 h [19] | AUC(0-t) at 24 h [20] | Vd [21] | half-life [22] | Cmax [24] | Cmax [25] | logD [26] | Papp A→B [27] | also measured
Cc1ccc(-c2cc(C(F)(F)F)ccc2[C@H]2CCOc3cc(S(=O)(=O)Nc4ncccn4)ccc32)cn1 | 63 µM·h | 112 µM·h | 0.02 nmol/min/mg | 0.6 L/kg | > 100% | 0.04 nmol/min/mg | 0 nmol/min/mg | 18 µM | 2.6 µM | 1.5 h | 36.8 ×10⁻⁶ cm/s | 0.02 nmol/min/mg | 7.6 µM·h | 5.5 µM·h | 0.8 L/kg | 1.9 h | 19 µM | 3 µM | 2.3 | 39.5 ×10⁻⁶ cm/s | AUC(0-t) at 0.25 h [1]: 19 µM·h; Cmax [4]: 6.5 µM; AUC(0-t) [5]: 50 µM·h; bioavailability [7]: 51%; Vd [11]: 0.4 L/kg; brain concentration at 40 min [15]: < 1 µM; half-life [23]: 2.5 h; bioavailability [28]: 83%; Cmax [29]: 8.5 µM; Drug metabolism [30]: 0.02 nmol/min/mg
Cn1nccc1-c1cc(C(F)(F)F)ccc1[C@H]1CCOc2cc(S(=O)(=O)Nc3ncccn3)ccc21 | 107 µM·h | 114 µM·h | 0.02 nmol/min/mg | 0.9 L/kg | 100% | 0 nmol/min/mg | 0 nmol/min/mg | 15 µM | 2.2 µM | 4.2 h | 26.8 ×10⁻⁶ cm/s | 0.01 nmol/min/mg | 12 µM·h | 11 µM·h | 0.9 L/kg | 4.2 h | 13 µM | 2 µM | 3.7 | 28 ×10⁻⁶ cm/s | AUC(0-t) at 0.25 h [1]: 59 µM·h; Cmax [4]: 6.9 µM; AUC(0-t) [5]: 117 µM·h; bioavailability [7]: 40%; Cp(f) [31]: 0.728 µM; Vd [11]: 0.3 L/kg; clearance [32]: 0.5 mL/min/kg; clearance [33]: 3 mL/min/kg; half-life [23]: 7.8 h; bioavailability [28]: 89%; Cmax [29]: 10 µM; clearance [34]: 2.7 mL/min/kg; Drug metabolism [30]: 0.01 nmol/min/mg
Cn1nccc1-c1cc(C(F)(F)F)ccc1[C@H]1CCc2cc(S(=O)(=O)Nc3ncccn3)ccc21 | 84 µM·h | 46 µM·h | 0.03 nmol/min/mg | 0.8 L/kg | 58% | 0.03 nmol/min/mg | 0.03 nmol/min/mg | 18 µM | 2.5 µM | 2.8 h | 36.7 ×10⁻⁶ cm/s | 0.02 nmol/min/mg | 8.5 µM·h | 7.9 µM·h | 1 L/kg | 2.7 h | 10.9 µM | 2 µM | 2.4 | 31.5 ×10⁻⁶ cm/s | Tmax [35]: 2 h; Cmax [36]: 69 µM; Cp(f) [31]: 0.343 µM; Tmax [37]: 1.5 h; Cmax [38]: 66 µM; clearance [33]: 4.9 mL/min/kg; AUC(0-t) [39]: 601 µM·h; concentration at 40 min [40]: 2.1 µM; AUC(0-t) [41]: 684 µM·h; bioavailability [28]: 99%; clearance [34]: 3.3 mL/min/kg; Drug metabolism [30]: 0.04 nmol/min/mg
O=S(=O)(Nc1ncccn1)c1ccc2c(c1)OCC[C@@H]2c1ccc(C(F)(F)F)cc1N1CCOCC1 | 62 µM·h | 19 µM·h | 0.03 nmol/min/mg | 0.81 L/kg | 31% | 0.16 nmol/min/mg | 0.02 nmol/min/mg | 9.6 µM | 2.1 µM | 4.3 h | 25.4 ×10⁻⁶ cm/s | 0.02 nmol/min/mg | 12 µM·h | 5.9 µM·h | 1.2 L/kg | 2.8 h | 2.1 µM | 2 µM | 2.7 | 37.6 ×10⁻⁶ cm/s | AUC(0-t) at 0.25 h [1]: 48 µM·h; Cmax [4]: 4.9 µM; Vd [11]: 0.5 L/kg; brain concentration at 40 min [15]: < 1 µM; clearance [32]: 0.5 mL/min/kg; clearance [33]: 5.1 mL/min/kg; half-life [23]: 11 h; bioavailability [28]: 50%; clearance [34]: 2.5 mL/min/kg; Drug metabolism [30]: 0.02 nmol/min/mg
